pIC50: −log10 of the molar value. Activity calls are given as the source filed them. The rule behind the calls is not given here.
Assays:
HepG2 [1] = assay: Antiproliferative activity against human HepG2 cells after 24 hrs by MTT assay; format: functional, cell-based; details: HepG2, 24 h
Method in brief: (§1)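 MTT assay. 1 × 10⁴ cells per well were plated and incubated 24 h before dye was added (20 µL of 5 mg/mL MTT in PBS per well), then incubated until a purple precipitate formed. Precipitate dissolved in 150 µL DMSO after medium removal, then absorbance read.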

K562 = assay: Antiproliferative activity against human K562 cells after 24 hrs by MTT assay; format: functional, cell-based; details: K562, 24 h; method in brief: as §1
SK-OV-3 = assay: Antiproliferative activity against human SKOV3 cells after 24 hrs by MTT assay; format: functional, cell-based; details: SK-OV-3, 24 h; method in brief: as §1
HCT-116 = assay: Antiproliferative activity against human HCT116 cells after 24 hrs by MTT assay; format: functional, cell-based; details: HCT-116, 24 h; method in brief: as §1
HT-29 = assay: Antiproliferative activity against human HT-29 cells after 24 hrs by MTT assay; format: functional, cell-based; details: HT-29, 24 h; method in brief: as §1
SW-620 = assay: Antiproliferative activity against human SW620 cells after 24 hrs by MTT assay; format: functional, cell-based; details: SW-620, 24 h; method in brief: as §1
HepG2 [2] = assay: Inhibition of alpha-tubulin in human HepG2 cells assessed as decrease in microtubule formation at 1 uM after 24 hrs by DAPI staining-based immunofluorescence analysis; format: cell-based
HepG2 [3] = assay: Inhibition of alpha-tubulin in human HepG2 cells assessed as decrease in spindle formation at 1 uM after 24 hrs by DAPI staining-based immunofluorescence analysis; format: cell-based
HepG2 [4] = assay: Cell cycle arrest in human HepG2 cells assessed as accumulation at G1 phase at 1.25 uM after 8 hrs by propidium iodide staining-based flow cytometric analysis (reference value: 49.86%); format: functional
HepG2 [5] = assay: Cell cycle arrest in human HepG2 cells assessed as accumulation at S phase at 1.25 uM after 8 hrs by propidium iodide staining-based flow cytometric analysis (reference value: 32.43%); format: functional
HepG2 [6] = assay: Cell cycle arrest in human HepG2 cells assessed as accumulation at G2/M phase at 1.25 uM after 8 hrs by propidium iodide staining-based flow cytometric analysis (reference value: 17.72%); format: functional
HepG2 [7] = assay: Cell cycle arrest in human HepG2 cells assessed as accumulation at G1 phase at 2.5 uM after 8 hrs by propidium iodide staining-based flow cytometric analysis (reference value: 49.86%); format: functional
HepG2 [8] = assay: Cell cycle arrest in human HepG2 cells assessed as accumulation at S phase at 2.5 uM after 8 hrs by propidium iodide staining-based flow cytometric analysis (reference value: 32.43%); format: functional
HepG2 [9] = assay: Cell cycle arrest in human HepG2 cells assessed as accumulation at G2/M phase at 2.5 uM after 8 hrs by propidium iodide staining-based flow cytometric analysis (reference value: 17.72%); format: functional
HepG2 [10] = assay: Cell cycle arrest in human HepG2 cells assessed as accumulation at G1 phase at 5 uM after 8 hrs by propidium iodide staining-based flow cytometric analysis (reference value: 49.86%); format: functional
A549 = assay: Antitumor activity against human A549 cells xenografted in BALB/c mouse assessed as tumor growth inhibition at 20 mg/kg, iv administered at intervals of 2 days for 18 days relative to control; format: functional; details: read-out: GI
Method in brief: (§2)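 Nude mice received 1 × 10⁷ A549 cells in 0.1 mL DMEM subcutaneously in the right gluteal region. At 100 mm³ tumour volume, 24 mice were randomised into four groups (n = 6). Test groups got 20 mg/kg in 0.2 mL physiological saline by tail vein every 2 days for 18 days. Vehicle control got saline; cisplatin 5 mg/kg weekly served as positive control. Tumour growth and body weight tracked; two-sided Student's t test.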

Mus musculus = assay: Toxicity in BALB/c mouse bearing human A549 cells assessed as decrease in body weight at 20 mg/kg, iv administered at intervals of 2 days for 18 days; format: organism-based; set-up: dose 20 mg/kg, route intravenous; details: in vivo; method in brief: as §2
HepG2 [11] = assay: Cell cycle arrest in human HepG2 cells assessed as accumulation at 5 uM after 8 hrs by propidium iodide staining-based flow cytometric analysis (reference value: 17.72%)
HepG2 [12] = assay: Cell cycle arrest in human HepG2 cells assessed as accumulation at G2/M phase at 5 uM after 8 hrs by propidium iodide staining-based flow cytometric analysis (reference value: […])

Row | pIC50 (HepG2 [1]) | pIC50 (K562) | pIC50 (SK-OV-3) | pIC50 (HCT-116) | pIC50 (HT-29) | pIC50 (SW-620) | Compound | inhibition (HepG2 [2]) | inhibition (HepG2 [3]) | Activity (HepG2 [4]) | Activity (HepG2 [5]) | Activity (HepG2 [6]) | Activity (HepG2 [7]) | Activity (HepG2 [8]) | Activity (HepG2 [9]) | Activity (HepG2 [10]) | inhibition in vivo at 20 mg/kg (A549) | Activity (Mus musculus) | Activity (HepG2 [11]) | Activity (HepG2 [12])
1 | < 5.00 | < 5.00 | < 5.00 | < 5.00 | < 5.00 | < 5.00 | COc1ccc(C(=O)/C=C/c2ccc(OC)c(OC)c2OC)c2c1C=CC(C)(C)O2 | – | – | – | – | – | – | – | – | – | – | – | – | –
2 | < 5.00 | < 5.00 | < 5.00 | < 5.00 | < 5.00 | < 5.00 | COc1ccc(C(=O)/C=C/c2cccc(Cl)c2)c2c1C=CC(C)(C)O2 | – | – | – | – | – | – | – | – | – | – | – | – | –
3 | 5.12 | < 5.00 | 5.31 | < 5.00 | < 5.00 | 5.18 | COc1ccc(/C=C/C(=O)c2ccc(OC)c3c2OC(C)(C)C=C3)c(F)c1 | – | – | – | – | – | – | – | – | – | – | – | – | –
4 | 5.24 | 5.27 | 5.08 | 5.18 | 5.67 | 5.30 | COc1ccc(C(=O)/C=C/c2ccccn2)c2c1C=CC(C)(C)O2 | – | – | – | – | – | – | – | – | – | – | – | – | –
5 | < 5.00 | 5.11 | 5.03 | 5.01 | 5.04 | 5.10 | COc1ccc(C(=O)/C=C/c2cccc(C(F)(F)F)c2)c2c1C=CC(C)(C)O2 | – | – | – | – | – | – | – | – | – | – | – | – | –
6 | < 5.00 | < 5.00 | < 5.00 | < 5.00 | < 5.00 | < 5.00 | COc1ccc(C(=O)/C=C/c2ccccc2)c2c1C=CC(C)(C)O2 | – | – | – | – | – | – | – | – | – | – | – | – | –
7 | 5.37 | 5.52 | 5.63 | 5.34 | 5.42 | 5.65 | COc1ccc(C(=O)/C=C/c2ccc3ccccc3n2)c2c1C=CC(C)(C)O2 | – | – | – | – | – | – | – | – | – | – | – | – | –
8 | < 5.00 | < 5.00 | < 5.00 | < 5.00 | < 5.00 | < 5.00 | COc1ccc(C(=O)/C=C/c2cccc(O)c2)c2c1C=CC(C)(C)O2 | – | – | – | – | – | – | – | – | – | – | – | – | –
9 | < 5.00 | < 5.00 | < 5.00 | < 5.00 | < 5.00 | < 5.00 | COc1cc(/C=C/C(=O)c2ccc(OC)c3c2OC(C)(C)C=C3)cc(OC)c1O | – | – | – | – | – | – | – | – | – | – | – | – | –
10 | < 5.00 | < 5.00 | < 5.00 | < 5.00 | < 5.00 | < 5.00 | COc1ccc(C(=O)/C=C/c2cccc3ccccc23)c2c1C=CC(C)(C)O2 | – | – | – | – | – | – | – | – | – | – | – | – | –
11 | < 5.00 | < 5.00 | < 5.00 | < 5.00 | < 5.00 | < 5.00 | COc1ccc(C(=O)/C=C/c2ccc(C(F)(F)F)cc2)c2c1C=CC(C)(C)O2 | – | – | – | – | – | – | – | – | – | – | – | – | –
12 | < 5.00 | < 5.00 | < 5.00 | < 5.00 | < 5.00 | < 5.00 | CCOc1cc(/C=C/C(=O)c2ccc(OC)c3c2OC(C)(C)C=C3)ccc1O | – | – | – | – | – | – | – | – | – | – | – | – | –
13 | < 5.00 | < 5.00 | < 5.00 | < 5.00 | < 5.00 | < 5.00 | COc1ccc(C(=O)/C=C/c2ccc(-c3ccccc3)cc2)c2c1C=CC(C)(C)O2 | – | – | – | – | – | – | – | – | – | – | – | – | –
14 | < 5.00 | < 5.00 | < 5.00 | < 5.00 | < 5.00 | < 5.00 | COc1ccc(C(=O)/C=C/c2ccc(N(c3ccccc3)c3ccccc3)cc2)c2c1C=CC(C)(C)O2 | – | – | – | – | – | – | – | – | – | – | – | – | –
15 | < 5.00 | < 5.00 | < 5.00 | < 5.00 | < 5.00 | < 5.00 | COc1ccc(C(=O)/C=C/c2ccc(O)cc2)c2c1C=CC(C)(C)O2 | – | – | – | – | – | – | – | – | – | – | – | – | –
16 | < 5.00 | < 5.00 | < 5.00 | < 5.00 | < 5.00 | < 5.00 | COc1ccc(C(=O)/C=C/c2ccc(Cl)cc2)c2c1C=CC(C)(C)O2 | – | – | – | – | – | – | – | – | – | – | – | – | –
17 | < 5.00 | < 5.00 | < 5.00 | < 5.00 | < 5.00 | < 5.00 | COc1ccc(/C=C/C(=O)c2ccc(OC)c3c2OC(C)(C)C=C3)cn1 | – | – | – | – | – | – | – | – | – | – | – | – | –
18 | 6.23 | 6.10 | 6.21 | 6.21 | 6.26 | 6.17 | CCN(CC)c1ccc(/C=C/C(=O)c2ccc(OC)c3c2OC(C)(C)C=C3)cc1 | Active | Active | 40.67% | 16.77% | 42.55% | 4.49% | 17.17% | 78.35% | 0% | 84.1% | Non-toxic | 9.99% | 90.01%
19 | 5.55 | 5.23 | 5.01 | 5.09 | 5.37 | 5.39 | COc1ccc(C(=O)/C=C/c2cccc([N+](=O)[O-])c2)c2c1C=CC(C)(C)O2 | – | – | – | – | – | – | – | – | – | – | – | – | –
20 | 5.32 | 5.21 | 5.13 | 5.07 | 5.08 | 5.15 | COc1ccc(C(=O)/C=C/c2ccc(N3CCCC3)cc2)c2c1C=CC(C)(C)O2 | – | – | – | – | – | – | – | – | – | – | – | – | –

Row | Compound | pIC50 (HepG2 [1]) | pIC50 (K562) | pIC50 (SK-OV-3) | pIC50 (HCT-116) | pIC50 (HT-29) | pIC50 (SW-620) | inhibition (HepG2 [2]) | inhibition (HepG2 [3]) | Activity (HepG2 [4]) | Activity (HepG2 [5]) | Activity (HepG2 [6]) | Activity (HepG2 [7]) | Activity (HepG2 [8]) | Activity (HepG2 [9]) | Activity (HepG2 [10]) | inhibition in vivo at 20 mg/kg (A549) | Activity (Mus musculus) | Activity (HepG2 [11]) | Activity (HepG2 [12])
21 | COc1ccc(/C=C/C(=O)c2ccc(OC)c3c2OC(C)(C)C=C3)cc1 [MILLEPACHINE] | 5.82 | 5.34 | 5.63 | 5.33 | 5.48 | 6.12 | Active | Active | 10.34% | 20.35% | 69.31% | 2.64% | 17.71% | 79.65% | 0.66% | 69.4% | Non-toxic | 91.65% | 7.68%
